PPC-1+TRAIL kill: compounds killing PPC-1 cancer cells with TRAIL present (potentiator screen, no TRAIL-free arm). PPC-1 cells + TRAIL, ATPLite viability luminescence. cell killing (% activity), % at 4 µM or 5 µM. 0.41% of 220,000 active;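 active = cell killing above 50% in the first pass at 4 µM, then a duplicate retest at 5 µM averaging 50% or more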;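 also: plate controls were cells with TRAIL plus DMSO for no effect and medium-only wells lacking cells for full effect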
Wee1 degr inh: inhibitors of human Wee1 degradation; reporter increase, % at 5 µM; AID 1321; HeLa Luc-Wee1K328M stability, luciferase luminescence; 100% = proteasome inhibitor MG132 effect; 1.2% of 220,000 active; P30291;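 active = activation above the mean of all tested compounds plus 3 SD, set per screening run, cut at about 8.8% in these data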;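 also: cells exposed to compound for 20 h before luminescence read; 0% = DMSO alone and 100% = MG132 at 30 µM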
Target sequence (P30291 whole entry K328M): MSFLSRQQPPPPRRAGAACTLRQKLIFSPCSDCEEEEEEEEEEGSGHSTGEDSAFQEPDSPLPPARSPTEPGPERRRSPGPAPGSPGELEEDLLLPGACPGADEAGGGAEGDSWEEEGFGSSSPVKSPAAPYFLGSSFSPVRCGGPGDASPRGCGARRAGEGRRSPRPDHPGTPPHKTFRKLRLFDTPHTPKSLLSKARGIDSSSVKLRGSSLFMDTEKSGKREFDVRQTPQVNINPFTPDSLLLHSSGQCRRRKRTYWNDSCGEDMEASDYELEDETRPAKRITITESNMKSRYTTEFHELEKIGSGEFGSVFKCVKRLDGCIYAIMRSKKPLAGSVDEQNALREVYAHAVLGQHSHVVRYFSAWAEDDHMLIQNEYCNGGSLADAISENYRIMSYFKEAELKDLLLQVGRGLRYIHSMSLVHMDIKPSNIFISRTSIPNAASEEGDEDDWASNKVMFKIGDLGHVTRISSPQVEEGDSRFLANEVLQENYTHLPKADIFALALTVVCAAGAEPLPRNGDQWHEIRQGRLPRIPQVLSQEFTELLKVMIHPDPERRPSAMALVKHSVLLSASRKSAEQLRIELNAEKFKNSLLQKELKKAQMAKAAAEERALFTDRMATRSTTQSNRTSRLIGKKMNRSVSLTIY
PKD1 inh: PKD1 (human) kinase inhibition; Q15139; PKD1 kinase fluorescence polarization assay; inhibition, % (concentration not given with the values); 0.056% of 200,000 active; in the data active = inhibition above about 50%
FLuc inh counter: Photinus pyralis luciferase inhibition counter-screen; 1.5% of 200,000 active; P08659; ATPLite firefly luciferase biochemical luminescence, 10 min; inhibition, % at 10 µM;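 active = inhibition above about 50% when tested at 10 µM, limit read from the data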
FLuc stim CS: affects firefly luciferase, flagging false hits in luciferase stimulation screens. activation factor at 10 µM. ATPlite luciferase biochemical, luminescence, 10 min; 0 = ATP-free wells, 1 = DMSO control. P08659. 200,000 tested, under 10 active. AID 1027;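 active = luciferase activation factor, scaled between plate controls, of at least 2 with compound at 10 µM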
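Assay system: Luciferase/luciferin detection reagent, cell-free biochemical luciferase assay / Read-out: luciferase activation / Benchmarks: No-ATP low control, compound-free enzyme-plus-ATP high control / Medium: PBS buffer for ATP / Detection: luminescence measurement of luciferase light output / Schedule: 10 min at ambient temperature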
TRAIL sens C8: sensitizes caspase-8 expressing cells to TRAIL. NB7+C8 cells + TRAIL, ATPlite viability luminescence. inhibition (viability loss, TRAIL sensitization), % at 10 µM. 1% of 360,000 active. AID 624354;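 active = compounds causing at least 50% loss of cell viability in the single-dose screen, relative to plate controls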
* hit, by the source's call; nt = no result shown. Shown are actives, neighbours in structure and some others; about 2.2% of the full set was active somewhere.

SMILES	PPC-1+TRAIL kill	Wee1 degr inh	PKD1 inh	FLuc inh counter	FLuc stim CS	TRAIL sens C8
CC(C)n1cc(CN2CCCC(CO)(Cc3cccc(Cl)c3)C2)cn1 (configuration not stated)	-7.3	10.3*	-7.2	3.6	1	18.5
CSc1ccc(CNC(=O)Cc2ccc(NC(=O)C3=C(C)OCCS3)cc2)cc1	nt	nt	nt	nt	nt	59*
COc1cccc(OCc2cc(C(=O)N(C)CCOc3ccc(C)cc3)no2)c1	nt	nt	nt	nt	nt	11.6
Cc1ccc(CNC(=O)CN2NS(=O)(=O)c3ccccc3C2=O)cc1	nt	nt	nt	nt	nt	-0.9
Cc1cc(N/N=C/c2ccccc2O)nc(-c2ccccc2O)n1	39.1	-0.7	2.4	60.9*	0.4	19.2
CCc1ccc(N2C(=O)Nc3ccccc3C2(O)C(=O)N2CCN(c3ccccn3)CC2)cc1 (configuration not stated)	0.5	-2.5	-3.9	13.4	0.9	9.7
Cc1ccc(Cn2ccsc2=NC(=O)COC(=O)c2ccc(NC(=O)CC#N)cc2)cc1	nt	nt	nt	nt	nt	5.8
CN(C)S(=O)(=O)c1ccc(N2CCN(S(=O)(=O)c3ccc(F)cc3)CC2)c(Cl)c1	28.5	1.8	-4.0	-9.7	1.1	53.1*
Fc1ccccc1/C=C/c1ccc2ccccc2n1	39.1	1.7	12.5	87.3*	0.1	77.0*
CC(=O)Oc1ccccc1/C=C/c1nc2ccccc2c(=O)o1	nt	nt	nt	nt	nt	81.6*
Cc1ccccc1C(=O)N1CCC(C(=O)Nc2ccc(S(=O)(=O)N3CCCCC3)cc2)CC1	nt	nt	nt	nt	nt	-3.8
O=C(O)c1cccc(COc2ccc3c(c2)CCC3)c1	36.3	-3.9	nt	nt	nt	62.7*
CCOC(=O)C1CCCN(C(=O)/C=C/c2ccc(Cl)cc2)C1 (configuration not stated)	7.4	-3.2	-5.8	-3.1	1	5.2
c1ccc2c(C3=NNC(=NC4CCCCC4)SC3)c[nH]c2c1	-1.3	6.6	6.5	-1.5	1	3.0
COCC(C)NC(=O)c1cc2c(ccc3ccccc32)oc1=O (configuration not stated)	nt	nt	nt	nt	nt	4.9
COc1ccc(OC)c(NC(=O)c2cnc3ccccn3c2=O)c1	nt	-2.3	9.1	nt	nt	nt
CCCc1ccc(-c2cc(C(=O)N3CCN(c4ccccn4)CC3)c3ccccc3n2)cc1	nt	nt	nt	nt	nt	91.4*
Cc1cc(C(=O)CN2C(=O)c3ccccc3C2=O)c(C)n1Cc1cccs1	4.7	1.7	-7.0	62.0*	0.4	46.4
COc1ccc(NC(=O)/C(C#N)=C/c2ccc(Br)o2)cc1	6.5	3.7	2.8	-0.9	1	-8.3
C/C(=N\NC(=O)c1ccccc1F)c1cccc(NC(=O)c2ccc(C)cc2)c1	nt	nt	nt	nt	nt	59.3*
CCOc1ccc(N(C)S(=O)(=O)c2ccc(C)c(C(=O)OCC(=O)c3c[nH]c4ccccc34)c2)cc1	4.0	6.8	-2.6	-2.7	1	24.1
COc1ccc(C(=O)N/C(=C\c2cn(S(=O)(=O)N(C)C)c3ccccc23)C(=O)NCCCN2CCOCC2)cc1	nt	nt	nt	nt	nt	-2.4
COc1ccc(CN(CCN(C)C)c2ccccn2)cc1	-7.5	3.4	-6.8	-8.4	1.1	0.7
O=c1[nH]cc(N(CCO)CCO)c(=O)[nH]1	-14.4	9.5*	nt	nt	nt	-19.2
CCN=C(NCC)SC1CC(=O)N(c2ccccc2)C1=O (configuration not stated)	16.8	-1.2	-7.3	-7.6	1.1	0.8
SMILES	PPC-1+TRAIL kill	Wee1 degr inh	PKD1 inh	FLuc inh counter	FLuc stim CS	TRAIL sens C8
Cc1ccccc1C(=O)NNC(=S)NC(=O)COc1ccccc1	9.5	-2.8	-7.9	-1.5	1	1.8
O=C1CC(C(=O)N2CCCc3ccccc32)CN1c1ccc(Cl)cc1 (configuration not stated)	nt	nt	nt	nt	nt	-4.0
CCC(=O)Nc1sc2c(c1C(N)=O)CCN(C(C)=O)C2	nt	0.2	-0.9	-1.9	1	3.5
O=C(Cn1c(-c2cscn2)nc2ccccc21)Nc1ccc2ccccc2c1	12.4	10.7*	-2.5	-1.1	1	-1.1
C=C1C(=O)C23C(O)C1CCC2C12CCCC(C)(COC(C)=O)C1C(O)C3(O)OC2 (configuration not stated)	nt	nt	nt	nt	nt	73.8*
COc1cccc(CN2CC(C(=O)N3CCOCC3)CCC2=O)c1 (configuration not stated)	nt	nt	nt	nt	nt	-9.5
COC(=O)c1ccc(C)c(NC(=O)c2nn(C)c(=O)c3ccccc23)c1	40.2	8.9*	9.2	-6.9	1.1	-4.1
O=C(N/N=C/c1cccnc1)c1ccc2c(c1)OCO2	nt	nt	nt	nt	nt	49.9*
O=C(CCCn1cnc([N+](=O)[O-])n1)Nc1ccc(F)c(Cl)c1	21.7	9.9*	-2.3	-3.2	1	10.7
COc1cccc(NC(=O)c2nc(S(C)(=O)=O)ncc2Cl)c1	nt	nt	nt	nt	nt	66*
CC1CCCCC1NC(=O)CNC(=O)c1cccs1 (configuration not stated)	nt	nt	nt	nt	nt	-13.6
Cc1ccc(-c2nnc(NC(=O)c3ccco3)s2)cc1	nt	nt	nt	nt	nt	67.9*
Nc1ccc(Sc2cc(Cl)nc(N)n2)cc1	-1.0	3.7	-0.6	0.9	1	nt
Cc1ccccc1C(=O)O/N=C(\N)c1ccccc1	nt	nt	nt	nt	nt	91.5*
CC(C)COc1ccc(CSCCNC(=S)Nc2ccccc2)cc1	2.5	7.2	2.2	-4.8	1	4.4
CC1Oc2ccccc2C=C1/C=N/NC(=O)c1ccccc1O (configuration not stated)	28.1	7.7	-0.6	78.3*	0.2	50.3*
Cc1ccc(C(=O)O/N=C(\N)c2cccnc2)cc1[N+](=O)[O-]	16.0	1.6	8.9	74.6*	0.3	33.6
Cc1onc(-c2ccccc2Cl)c1C(=O)O/N=C(\N)c1cccc([N+](=O)[O-])c1	nt	nt	nt	nt	nt	87.5*
O=C(O)CC(Cc1ccccc1)(C(=O)O)c1ccccc1 (configuration not stated)	nt	nt	nt	nt	nt	-7.1
COc1ccc(NC(=O)c2cccc(N3C(=O)c4ccc(C(=O)Nc5ccc(OC)c(O)c5)cc4C3=O)c2)cc1O	nt	nt	nt	nt	nt	57.8*
CCOC(=O)C1(Cc2ccc(OC)cc2)CCN(C(=O)CCn2ccc(C)n2)CC1	2.9	8.8*	0.7	-6.5	1.1	-3.0
CCOc1ccc(-c2cc(C(=O)N3CCCC3)c3ccccc3n2)cc1	nt	nt	nt	nt	nt	64.3*
COC(=O)c1ccc(CNC(=O)COC(=O)c2cccs2)cc1	nt	nt	nt	nt	nt	1.4
Cc1cc(/C=C(\C#N)c2nc3ccccc3[nH]2)c(C)n1C	25.3	0.0	5.6	77.5*	0.2	77.9*
CCOc1cc(C(=O)NC2=NCCS2)cc(OCC)c1OCC	20.2	3.1	2.2	-5.4	1.1	1.1
Cc1cc(F)ccc1S(=O)(=O)N1CCCOC1CNC(=O)C(=O)NCc1cccnc1 (configuration not stated)	nt	nt	nt	nt	nt	0.5
Cc1onc(C(=O)N2CCN(C(c3ccccc3)c3ccccc3)CC2)c1[N+](=O)[O-]	13.2	0.9	-0.6	-13.6	1.1	91.1*

Screens: PubChem BioAssay, several laboratories
